Legend:
[1] = test system: H35; test: Induction of tyrosine aminotransferase activity in cultured rat liver H4IIE cells.; assay type: functional; settings: read-out: ED50 (the source's name)
Outline: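 Confluent H4IIE rat hepatoma cells (4-day culture) incubated overnight with steroid at 0-100 nM, in triplicate wells. Lysate equilibrated at 37 °C with α-ketoglutarate and pyridoxal phosphate in phosphate buffer, pH 7.3.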

[2] = test system: Rattus norvegicus; test: In vivo suppression of thymus weight by 30% following i.t. administration.; assay type: functional; settings: inhaled or nasal
Outline: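 Male Sprague-Dawley rats (~350 g, six per group) dosed intratracheally under halothane anesthesia at 0 and 24 h. Vehicle: 1% carboxymethyl cellulose/0.2% Tween 80 suspension, sonicated. First dose given with saline, second with Sephadex G200 (final 5 mg/mL). Rats killed at 48 h; lungs and thymus weighed. Doses reducing Sephadex-induced edema and thymus weight by 30% calculated.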

[3] = test system: Rattus norvegicus; test: In vivo inhibition of Rat lung edema following i.t. administration.; assay type: functional; settings: inhaled or nasal
[4] = test system: Rattus norvegicus; test: Selectivity ratio of Topical vs Systemic routes of administration.; assay type: functional
Outline: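 Male Sprague-Dawley rats (about 350 g, six per group) received the steroid intratracheally under halothane. It was suspended in 1% carboxymethyl cellulose/0.2% Tween 80 and given at 0 h with saline and at 24 h with Sephadex G200 (final 5 mg/mL). At 48 h, lungs and thymus were weighed. The ratio compares doses giving 30% reduction of lung edema and of thymus weight in the same animals.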

[5] = biological target: T1, Glucocorticoid receptor (Rattus norvegicus, UniProt P06536); test: Steroid binding against the rat thymus glucocorticoid receptor
T1 sequence (P06536 whole entry): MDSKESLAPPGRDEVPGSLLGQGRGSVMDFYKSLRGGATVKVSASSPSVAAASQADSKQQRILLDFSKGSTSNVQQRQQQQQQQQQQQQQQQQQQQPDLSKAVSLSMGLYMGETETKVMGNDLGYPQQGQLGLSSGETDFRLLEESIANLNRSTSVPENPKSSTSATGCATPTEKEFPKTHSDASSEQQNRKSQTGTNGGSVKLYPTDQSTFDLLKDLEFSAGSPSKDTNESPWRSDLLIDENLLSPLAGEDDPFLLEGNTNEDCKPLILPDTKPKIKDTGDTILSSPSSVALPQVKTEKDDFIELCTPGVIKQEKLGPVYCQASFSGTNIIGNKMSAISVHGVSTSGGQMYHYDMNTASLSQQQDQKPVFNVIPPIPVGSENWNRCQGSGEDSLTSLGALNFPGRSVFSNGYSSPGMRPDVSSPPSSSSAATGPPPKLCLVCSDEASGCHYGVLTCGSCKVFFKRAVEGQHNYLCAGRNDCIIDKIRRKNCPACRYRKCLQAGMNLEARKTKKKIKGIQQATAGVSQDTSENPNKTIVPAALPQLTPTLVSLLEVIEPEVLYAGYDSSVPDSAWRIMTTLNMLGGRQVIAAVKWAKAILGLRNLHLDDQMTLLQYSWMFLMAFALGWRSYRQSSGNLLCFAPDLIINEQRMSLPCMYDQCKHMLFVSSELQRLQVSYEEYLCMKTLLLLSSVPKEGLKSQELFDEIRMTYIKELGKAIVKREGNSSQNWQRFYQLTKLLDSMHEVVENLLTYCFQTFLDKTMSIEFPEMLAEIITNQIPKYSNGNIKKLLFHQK

[6] = test system: Rattus norvegicus; test: Selectivity ratio of Topical vs Systemic routes of administration; assay type: functional
Outline: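 Male Sprague-Dawley rats (about 350 g, six per group) were dosed intratracheally under halothane at 0 and 24 h, as a sonicated suspension in 1% carboxymethyl cellulose/0.2% Tween 80. The first dose was given with saline, the second with Sephadex G200 (final 5 mg/mL). Lungs and thymus were weighed at 48 h. The ratio compares doses reducing edema and thymus weight by 30%, both measured in the same animals.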

| Structure (SMILES) | EC50 [1] [nM] | ED50 [2] [mg/kg] | ED50 [3] [mg/kg] | Selectivity [4] | IC50 [5] [nM] | Selectivity [6] |
| --- | --- | --- | --- | --- | --- | --- |
| CCC[C@@H]1O[C@@H]2CC3C4CCC5=CC(=O)C=C[C@]5(C)[C@@]4(F)[C@@H](O)C[C@]3(C)[C@]2(SCC)O1 (stereo partly drawn) | 1.5 | 7 | > 3 | >0.43 | 3.3 | – |
| CCC[C@@H]1O[C@@H]2CC3C4C[C@H](F)C5=CC(=O)C=C[C@]5(C)[C@@]4(F)[C@@H](O)C[C@]3(C)[C@]2(SCF)O1 (stereo partly drawn) | 0.3 | 4.6 | 0.3 | 0.065 | 2.2 | – |
| CS[C@@]12OC(C)(C)O[C@@H]1CC1C3C[C@H](F)C4=CC(=O)C=C[C@]4(C)[C@@]3(F)[C@@H](O)C[C@@]12C (stereo partly drawn) | 0.2 | 3.2 | 1.3 | 0.4 | 2.2 | – |
| CCC[C@@H]1O[C@@H]2CC3C4CCC5=CC(=O)C=C[C@]5(C)[C@@]4(F)[C@@H](O)C[C@]3(C)[C@]2(Sc2ccccn2)O1 (stereo partly drawn) | > 100 | > 3 | > 3 | – | 12 | – |
| CCC[C@@H]1O[C@@H]2CC3C4CCC5=CC(=O)C=C[C@]5(C)[C@@]4(F)[C@@H](O)C[C@]3(C)[C@]2(SC(C)C)O1 (stereo partly drawn) | 7 | > 3 | > 3 | – | 5.5 | – |
| CCS[C@]1(SC)CC[C@H]2[C@@H]3CCC4=CC(=O)C=C[C@]4(C)[C@@]3(F)[C@@H](O)C[C@@]21C | 2 | 1.1 | 2.1 | 1.91 | 2.3 | – |
| CC1(C)O[C@@H]2C[C@H]3[C@@H]4C[C@H](F)C5=CC(=O)C=C[C@]5(C)[C@@]4(F)[C@@H](O)C[C@]3(C)[C@]2(SCF)O1 | 1 | 1.9 | 0.07 | 0.037 | 4.3 | – |
| CC=C[C@@H]1O[C@@H]2C[C@H]3[C@@H]4CCC5=CC(=O)C=C[C@]5(C)[C@@]4(F)[C@@H](O)C[C@]3(C)[C@]2(SC)O1 | 1.1 | 1.1 | > 3 | >2.73 | 1.8 | – |
| CC1(C)O[C@@H]2C[C@H]3[C@@H]4CCC5=CC(=O)C=C[C@]5(C)[C@@]4(F)[C@@H](O)C[C@]3(C)[C@]2(S(C)(=O)=O)O1 | 13 | 1.4 | 2.2 | 1.57 | 5.3 | – |
| CCC[C@@H]1O[C@@H]2CC3C4C[C@H](F)C5=CC(=O)C=C[C@]5(C)[C@@]4(F)[C@@H](O)C[C@]3(C)[C@]2(SC)O1 (stereo partly drawn) | 0.4 | 0.54 | 0.11 | 0.2 | 2.4 | – |
| CCC[C@@H]1O[C@@H]2CC3C4CCC5=CC(=O)C=C[C@]5(C)[C@@]4(F)[C@@H](O)C[C@]3(C)[C@]2(SC)O1 (stereo partly drawn) | 1.7 | 1.8 | > 1 | >0.56 | 1.7 | – |
| CCC[C@@H]1O[C@@H]2CC3C4CCC5=CC(=O)C=C[C@]5(C)[C@@]4(F)[C@@H](O)C[C@]3(C)[C@]2(SCF)O1 (stereo partly drawn) | 1.2 | 4 | > 3 | >0.75 | 3.3 | – |
| CCC[C@@H]1O[C@@H]2CC3C4C[C@H](F)C5=CC(=O)CC[C@]5(C)[C@@]4(F)[C@@H](O)C[C@]3(C)[C@]2(SC)O1 (stereo partly drawn) | 0.3 | 1 | 0.06 | 0.06 | 2.2 | – |
| CCC[C@@H]1O[C@@H]2CC3C4CCC5=CC(=O)CC[C@]5(C)[C@@]4(F)[C@@H](O)C[C@]3(C)[C@]2(SC)O1 (stereo partly drawn) | 0.7 | 5.2 | 3.6 | – | – | – |
| CS[C@@]12OC(C)(C)O[C@@H]1CC1C3CCC4=CC(=O)C=C[C@]4(C)[C@@]3(F)[C@@H](O)C[C@@]12C (stereo partly drawn) | 0.2 | 0.9 | 0.3 | 0.33 | 1.6 | – |
| CC1(C)O[C@@H]2CC3C4CCC5=CC(=O)C=C[C@]5(C)[C@@]4(F)[C@@H](O)C[C@]3(C)[C@]2(Sc2ccccn2)O1 (stereo partly drawn) | 50 | > 3 | > 3 | – | 22 | – |
| CCC[C@@H]1O[C@@H]2CC3C4CCC5=CC(=O)C=C[C@]5(C)[C@@]4(F)[C@@H](O)C[C@]3(C)[C@]2([S+](C)[O-])O1 (stereo partly drawn) | 23 | 3 | > 3 | – | 3.2 | >1 |
| CCC(=O)O[C@]1(C(=O)SCF)C(C)C[C@H]2[C@@H]3C[C@H](F)C4=CC(=O)C=C[C@]4(C)[C@@]3(F)[C@@H](O)C[C@@]21C (single isomer, unassigned) [FLUTICASONE PROPIONATE] | 0.1 | 0.47 | 0.05 | – | – | – |
| CCCC1O[C@@H]2C[C@H]3[C@@H]4CCC5=CC(=O)C=C[C@]5(C)[C@H]4[C@@H](O)C[C@]3(C)[C@]2(C(=O)CO)O1 (stereo partly drawn) [BUDESONIDE] | 0.2 | 0.96 | 0.39 | 0.4 | 2.9 | – |

From ChEMBL document CHEMBL1129589, “Anti-inflammatory 17beta-thioalkyl-16alpha,17alpha-ketal and -acetal androstanes: a new class of airway selective steroids for the treatment of asthma” (J Med Chem, 1996)
